Data reported in ChEMBL document CHEMBL1255501, “Heteroresistance of Cryptococcus gattii to fluconazole” (2010).

Columns and labels:
[1] = system: Cryptococcus gattii species complex; test: Antimicrobial activity against Cryptococcus gattii serotype B isolate B3939 assessed as heteroresistant isolates at 4 ug/ml; assay type: functional, Cryptococcus bacillisporus
Method in brief: (§1)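 Population analysis: cells suspended in sterile saline at 1 × 10³ to 4 × 10³ CFU/ml and plated on plain YPD agar or YPD agar with various fluconazole concentrations. Plates incubated at 30°C for 72 h. The resistant subpopulation at each concentration is recorded as a percentage of the population.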

[2] = system: Cryptococcus gattii species complex; test: Antimicrobial activity against Cryptococcus gattii serotype B isolate RB3 assessed as heteroresistant isolates at 4 ug/ml; assay type: functional, Cryptococcus bacillisporus
Method in brief: (§2)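 Population analysis: saline cell suspensions (1 × 103 to 4 × 10^3 CFU/ml) plated on plain YPD agar or YPD agar with various fluconazole concentrations; growth recorded after 72 h at 30°C; percentage of resistant subpopulation at each drug level calculated relative to drug-free plate growth.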

[3] = system: Cryptococcus gattii species complex; test: Antimicrobial activity against Cryptococcus gattii serotype B isolate VPB572-058 assessed as heteroresistant isolates at 32 ug/ml; assay type: functional, Cryptococcus bacillisporus; method in brief: as §2
[4] = system: Cryptococcus gattii species complex; test: Antimicrobial activity against Cryptococcus gattii serotype B isolate NIH190 assessed as heteroresistant isolates at 2 ug/ml; assay type: functional, Cryptococcus bacillisporus; method in brief: as §1
[5] = system: Cryptococcus deuterogattii; test: Antimicrobial activity against Cryptococcus gattii serotype B isolate NIH444 assessed as heteroresistant isolates at 8 ug/ml; assay type: functional, Cryptococcus bacillisporus; method in brief: as §1
[6] = system: Cryptococcus bacillisporus; test: Antimicrobial activity against Cryptococcus gattii serotype C isolate NIH191 assessed as heteroresistant isolates at 16 ug/ml; assay type: functional; method in brief: as §2
[7] = system: Cryptococcus gattii species complex; test: Antimicrobial activity against Cryptococcus gattii serotype B isolate RB14 assessed as heteroresistant isolates at 32 ug/ml; assay type: functional, Cryptococcus bacillisporus; method in brief: as §2
[8] = system: Cryptococcus gattii species complex; test: Antimicrobial activity against Cryptococcus gattii serotype C isolate H0058-1-78 assessed as heteroresistant isolates at 8 ug/ml; assay type: functional, Cryptococcus bacillisporus; method in brief: as §2
[9] = system: Cryptococcus deuterogattii; test: Antimicrobial activity against Cryptococcus gattii serotype B isolate NIH444 assessed as heteroresistant isolates at 16 ug/ml; assay type: functional, Cryptococcus bacillisporus; method in brief: as §1
[10] = system: Cryptococcus gattii species complex; test: Antimicrobial activity against Cryptococcus gattii serotype C isolate NIH298 assessed as heteroresistant isolates at 4 ug/ml; assay type: functional, Cryptococcus bacillisporus
Method in brief: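 Cell suspensions of 1 × 10^3 to 4 × 10^3 CFU/ml were made in sterile saline and plated on plain YPD agar or YPD agar with various fluconazole concentrations. Plates were incubated at 30°C for 72 h, and the percentage of resistant subpopulation emerging was recorded.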

[11] = system: Cryptococcus gattii species complex; test: Antimicrobial activity against Cryptococcus gattii serotype C isolate NIH403 assessed as concentration required for heteroresistance; assay type: functional, Cryptococcus bacillisporus
Method in brief: (§3)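 […] on YPD agar at 4 to 128 μg/ml. The lowest drug concentration at which minor resistant subpopulations emerged within the patch was scored as the strain's level of heteroresistance.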

[12] = system: Cryptococcus gattii species complex; test: Antimicrobial activity against Cryptococcus gattii serotype B isolate VPB571-058 assessed as concentration required for heteroresistance; assay type: functional, Cryptococcus bacillisporus
[13] = system: Cryptococcus gattii species complex; test: Antimicrobial activity against Cryptococcus gattii serotype B isolate RAM15 assessed as heteroresistant isolates at 32 ug/ml; assay type: functional, Cryptococcus bacillisporus; method in brief: as §2
[14] = system: Cryptococcus gattii species complex; test: Antimicrobial activity against Cryptococcus gattii serotype B isolate RB-11 assessed as concentration required for heteroresistance; assay type: functional, Cryptococcus bacillisporus
[15] = system: Cryptococcus gattii species complex; test: Antimicrobial activity against Cryptococcus gattii serotype B isolate NIH286 assessed as heteroresistant isolates at 4 ug/ml; assay type: functional, Cryptococcus bacillisporus; method in brief: as §1
[16] = system: Cryptococcus gattii species complex; test: Antimicrobial activity against Cryptococcus gattii serotype C isolate H0058-1-2023 assessed as heteroresistant isolates at 4 ug/ml; assay type: functional, Cryptococcus bacillisporus; method in brief: as §2
[17] = system: Cryptococcus gattii species complex; test: Antimicrobial activity against Cryptococcus gattii serotype B isolate NIH412 assessed as heteroresistant isolates at 4 ug/ml; assay type: functional, Cryptococcus bacillisporus; method in brief: as §1
[18] = system: Cryptococcus gattii species complex; test: Antimicrobial activity against Cryptococcus gattii serotype C isolate H0058-1-818 assessed as concentration required for heteroresistance; assay type: functional, Cryptococcus bacillisporus
[19] = system: Cryptococcus gattii species complex; test: Antimicrobial activity against Cryptococcus gattii serotype B isolate RB-4 assessed as concentration required for heteroresistance; assay type: functional, Cryptococcus bacillisporus
[20] = system: Cryptococcus gattii species complex; test: Antimicrobial activity against Cryptococcus gattii serotype B isolate NIH198 assessed as heteroresistant isolates at 16 ug/ml; assay type: functional, Cryptococcus bacillisporus; method in brief: as §1
[21] = system: Cryptococcus gattii species complex; test: Antimicrobial activity against Cryptococcus gattii serotype B isolate NIH286 assessed as heteroresistant isolates at 8 ug/ml; assay type: functional, Cryptococcus bacillisporus; method in brief: as §1
[22] = system: Cryptococcus gattii species complex; test: Antimicrobial activity against Cryptococcus gattii serotype B isolate B5765 assessed as concentration required for heteroresistance; assay type: functional, Cryptococcus bacillisporus
Method in brief: (§4)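 Fluconazole spot test: 10-fold serial dilutions of each single-colony-purified strain spotted on YPD agar alone and YPD agar with fluconazole at 4 to 128 μg/ml. The level of heteroresistance to fluconazole (LHF) is the lowest drug concentration at which minor resistant subpopulations emerge within the spot.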

[23] = system: Cryptococcus gattii species complex; test: Antimicrobial activity against Cryptococcus gattii serotype B isolate NIH286 assessed as heteroresistant isolates at 32 ug/ml; assay type: functional, Cryptococcus bacillisporus; method in brief: as §1
[24] = system: Cryptococcus gattii species complex; test: Antimicrobial activity against Cryptococcus gattii serotype B isolate NIH535 assessed as heteroresistant isolates at 2 ug/ml; assay type: functional, Cryptococcus bacillisporus; method in brief: as §1
[25] = system: Cryptococcus gattii species complex; test: Antimicrobial activity against Cryptococcus gattii serotype B isolate NIH535 assessed as heteroresistant isolates at 4 ug/ml; assay type: functional, Cryptococcus bacillisporus; method in brief: as §1
[26] = system: Cryptococcus gattii species complex; test: Antimicrobial activity against Cryptococcus gattii serotype B isolate NIH767 assessed as concentration required for heteroresistance; assay type: functional, Cryptococcus bacillisporus; method in brief: as §4
[27] = system: Cryptococcus gattii species complex; test: Antimicrobial activity against Cryptococcus gattii serotype B isolate NIH281 assessed as concentration required for heteroresistance; assay type: functional, Cryptococcus bacillisporus; method in brief: as §4
[28] = system: Cryptococcus gattii species complex; test: Antimicrobial activity against Cryptococcus gattii serotype B isolate B5763 assessed as heteroresistant isolates at 8 ug/ml; assay type: functional, Cryptococcus bacillisporus; method in brief: as §1
[29] = system: Cryptococcus gattii species complex; test: Antimicrobial activity against Cryptococcus gattii serotype C isolate H0058-1-818 assessed as heteroresistant isolates at 32 ug/ml; assay type: functional, Cryptococcus bacillisporus; method in brief: as §2
[30] = system: Cryptococcus deuterogattii; test: Antimicrobial activity against Cryptococcus gattii serotype B isolate NIH444 assessed as heteroresistant isolates at 32 ug/ml; assay type: functional, Cryptococcus bacillisporus; method in brief: as §1
[31] = system: Cryptococcus gattii species complex; test: Antimicrobial activity against Cryptococcus gattii serotype B isolate NIH189 assessed as concentration required for heteroresistance; assay type: functional, Cryptococcus bacillisporus; method in brief: as §4
[32] = system: Cryptococcus gattii species complex; test: Antimicrobial activity against Cryptococcus gattii serotype B isolate RAM002 assessed as heteroresistant isolates at 4 ug/ml; assay type: functional, Cryptococcus bacillisporus; method in brief: as §2
[33] = system: Cryptococcus gattii species complex; test: Antimicrobial activity against Cryptococcus gattii serotype B isolate NIH184 assessed as heteroresistant isolates at 8 ug/ml; assay type: functional, Cryptococcus bacillisporus; method in brief: as §1
[34] = system: Cryptococcus gattii species complex; test: Antimicrobial activity against Cryptococcus gattii serotype B isolate NIH367 assessed as heteroresistant isolates at 4 ug/ml; assay type: functional, Cryptococcus bacillisporus; method in brief: as §1
[35] = system: Cryptococcus gattii species complex; test: Antimicrobial activity against Cryptococcus gattii serotype B isolate B5765 assessed as heteroresistant isolates at 2 ug/ml; assay type: functional, Cryptococcus bacillisporus; method in brief: as §1
[36] = system: Cryptococcus gattii species complex; test: Antimicrobial activity against Cryptococcus gattii serotype B isolate B5788 assessed as heteroresistant isolates at 8 ug/ml; assay type: functional, Cryptococcus bacillisporus; method in brief: as §1
[37] = system: Cryptococcus gattii species complex; test: Antimicrobial activity against Cryptococcus gattii serotype B isolate RB22 assessed as heteroresistant isolates at 2 ug/ml; assay type: functional, Cryptococcus bacillisporus; method in brief: as §2
[38] = system: Cryptococcus gattii species complex; test: Antimicrobial activity against Cryptococcus gattii serotype B isolate RB-1 assessed as concentration required for heteroresistance; assay type: functional, Cryptococcus bacillisporus
[39] = system: Cryptococcus gattii species complex; test: Antimicrobial activity against Cryptococcus gattii serotype C isolate H0058-1-1941 assessed as heteroresistant isolates at 16 ug/ml; assay type: functional, Cryptococcus bacillisporus; method in brief: as §2
[40] = system: Cryptococcus gattii species complex; test: Antimicrobial activity against Cryptococcus gattii serotype C isolate NIH917 assessed as concentration required for heteroresistance; assay type: functional, Cryptococcus bacillisporus; method in brief: as §3
[41] = system: Cryptococcus bacillisporus; test: Antimicrobial activity against Cryptococcus gattii serotype C isolate NIH191 assessed as concentration required for heteroresistance; assay type: functional
[42] = system: Cryptococcus gattii species complex; test: Antimicrobial activity against Cryptococcus gattii serotype B isolate NIH771 assessed as heteroresistant isolates at 2 ug/ml; assay type: functional, Cryptococcus bacillisporus; method in brief: as §1
[43] = system: Cryptococcus gattii species complex; test: Antimicrobial activity against Cryptococcus gattii serotype B isolate RB-33 assessed as concentration required for heteroresistance; assay type: functional, Cryptococcus bacillisporus

OC(Cn1cncn1)(Cn1cncn1)c1ccc(F)cc1F [FLUCONAZOLE] showed an Activity [1] of 100%, an Activity [2] of 100% and an Activity [3] of 1.6%. The Activity [4] was 100%, the Activity [5] was 100% and the Activity [6] was 100%. The Activity [7] was 0.8%, the Activity [8] was 100% and the Activity [9] was 100%. For the same compound, the Activity [10] was 100%, the Activity [11] was 16 µg/mL and the Activity [12] was 32 µg/mL. It also gave an Activity [13] of 10%, an Activity [14] of 32 µg/mL and an Activity [15] of 100%. The Activity [16] was 100%, the Activity [17] was 0.07% and the Activity [18] was 32 µg/mL. For the same compound, the Activity [19] was 32 µg/mL, the Activity [20] was 1.9% and the Activity [21] was 100%. The Activity [22] was 16 µg/mL, the Activity [23] was 0.06% and the Activity [24] was 100%. The Activity [25] was 0.1%, the Activity [26] was 32 µg/mL and the Activity [27] was 4 µg/mL. It also gave an Activity [28] of 0.03%, an Activity [29] of 16% and an Activity [30] of 0.5%. The Activity [31] was 16 µg/mL, the Activity [32] was 100% and the Activity [33] was 100%. It also gave an Activity [34] of 100%, an Activity [35] of 100% and an Activity [36] of 5.7%. The Activity [37] was 100%, the Activity [38] was 32 µg/mL and the Activity [39] was 100%. The Activity [40] was 32 µg/mL, the Activity [41] was 32 µg/mL and the Activity [42] was 100%. For the same compound, the Activity [43] was 32 µg/mL.
